Source: PubChem
Rows were chosen to be rich in hits. Some 3% of all compounds tested hit in one or more screens of this group.
Yeast lifespan up: compounds extending yeast replicative lifespan, primary screen, S. cerevisiae, OD615; S. cerevisiae growth with nicotinamide; deaD strain in restrictive glucose medium; AID 775, 2007; inhibition of the nicotinamide effect, % at 10 µM; 130,000 compounds, 0.68% hits;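 active = inhibition above a set limit, placed 3 SD over the median of all compounds, cut at about 26% in these data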;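 note: 0% = nicotinamide-treated wells and 100% = cells grown without nicotinamide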
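Assay system: engineered S. cerevisiae DeaD replicative-lifespan strain, galactose-grown log-phase cells; Buffer or medium: CSMM-D glucose medium, restrictive; Probe or stimulus: nicotinamide 1.5 mM; Compound: single dose 10 µM compound, 0.25% DMSO; Schedule: 4 h preincubation then 48 h treatment at 30 °C; Technique: OD615 measurement.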
Measles CPE: compounds protecting cells from measles virus cytopathic effect, primary screen, measles RdRp inhibitor project, single point, MLSMR library, absorbance; Measles virus-infected cells, CPE protection; protection (pct of control), % at 4 µM; 140,000 compounds, 1.5% hits; in the data active = protection mostly above about 24%, no sharp cut-off; inactive = mostly below about 26%
Yeast growth inh: growth inhibitors of yeast BB579 in restrictive medium, primary screen, yeast lifespan-shortening project, S. cerevisiae. inhibition, % at 10 µM. AID 804, 2007. 140,000 compounds, 0.51% hits. OD615, 48 h;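 active = inhibition above a set limit, 3 SD over the mean compound inhibition, cut at about 44% in these data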
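controls = amphotericin B 10 µg/mL, positive | assay system = DeaD yeast strain BB579 | schedule = 48 h compound exposure at 30 °C after 4 h preincubation | detection = OD615 turbidity measurement | medium = restrictive CSMM-D medium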
sEH inh: soluble epoxide hydrolase inhibitors, primary screen, biochemical, human sEH. AID 707, 2007. 91,000 compounds, 0.34% hits. Bifunctional epoxide hydrolase 2 (Homo sapiens), P34913. recombinant human sEH enzymatic activity assay. inhibition, % at 2 µM; in the data active = inhibition above about 80%
Target sequence (P34913 whole entry, looked up): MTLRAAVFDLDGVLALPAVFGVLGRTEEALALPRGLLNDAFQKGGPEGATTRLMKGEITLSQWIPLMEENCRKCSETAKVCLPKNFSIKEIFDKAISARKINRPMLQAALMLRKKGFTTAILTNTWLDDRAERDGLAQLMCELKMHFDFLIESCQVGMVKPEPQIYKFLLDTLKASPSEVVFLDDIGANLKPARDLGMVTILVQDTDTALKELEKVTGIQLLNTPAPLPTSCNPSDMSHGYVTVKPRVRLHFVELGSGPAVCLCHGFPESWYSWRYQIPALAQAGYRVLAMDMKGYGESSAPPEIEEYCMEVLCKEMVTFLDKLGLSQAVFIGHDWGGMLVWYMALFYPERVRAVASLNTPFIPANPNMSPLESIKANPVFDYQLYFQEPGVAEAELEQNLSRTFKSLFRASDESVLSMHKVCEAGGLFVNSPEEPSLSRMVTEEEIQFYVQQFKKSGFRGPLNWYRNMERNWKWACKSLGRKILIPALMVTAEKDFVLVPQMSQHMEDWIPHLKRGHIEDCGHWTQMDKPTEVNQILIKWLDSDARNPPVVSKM
sEH act: soluble epoxide hydrolase activators, primary screen, biochemical, human sEH. Bifunctional epoxide hydrolase 2 (Homo sapiens), P34913. purified human sEH enzymatic activity, activator screen. activation, % at 2 µM. 91,000 compounds, 0.04% hits. AID 717, 2007; in the data active = activation above about 37%
SDO1 yeast rescue: growth rescue of sdo1-depleted yeast, primary screen, S. cerevisiae, bone marrow failure model | S. cerevisiae sdo1-depleted JHY4D growth rescue, OD600 30 h; active compounds read high; pdr5 snq2 efflux-pump mutant strain | z-score at 10 µM | 140,000 compounds, 0.21% hits | AID 817, 2007;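 active = z-score above 3 at both the 24 hr and the 30 hr optical density reads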;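 note: z-score against mean and SD of all compound wells on the same plate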
SDO1 rescue DR: SDO1-depleted yeast growth rescue, concentration-response, diseases of bone marrow failure, JHY4D, OD600; shares compounds with SDO1 yeast rescue; S. cerevisiae JHY4D (SDO1-depleted) growth rescue, 30 h; active compounds read high; efflux-deficient strain, SNQ2 and PDR5 mutated; OD recovery (no concentration beside the values); 440 compounds, 44% hits;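 active = yeast growth recovered at 30 hours, either rising with dose fitted slope above 0.001 or with average optical density gain above 0.07, some results past the limit were not filed as active; inactive = growth falling with dose or no effect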;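 note: gain in OD600 from 0 h to 30 h averaged across all seven doses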
* = called active by the depositor; nt = no result shown; ! = repeats disagree.

SMILES | Yeast lifespan up | Measles CPE | Yeast growth inh | sEH inh | sEH act | SDO1 yeast rescue | SDO1 rescue DR
COc1cccc(NC(=O)C2C3C=CC(O3)C2C(=O)NCc2cccnc2)c1 (stereo not drawn) | -1 | 11 | -20 | 11 | -8 | 0.93 | nt
O=C(COC(=O)/C=C/c1ccccc1[N+](=O)[O-])Nc1ccc(OC(F)F)cc1 | 3 | 13 | 3 | nt | nt | 11* | 0.067
O=C(C1COc2ccccc2O1)N1CCN(c2ccccc2F)CC1 (stereo not drawn) | -12 | 2 | -49 | -3 | 2 | 3.1* | 0.11*
CC1CCc2c(sc(NC(=O)CSc3nnc(-c4ccccc4)o3)c2C#N)C1 (stereo not drawn) | -1 | 11 | -9 | nt | nt | 1.1 | 0.091*
O=C(NCc1ccccc1)c1ccc(CS(=O)(=O)c2ccccc2)o1 | -5 | 6 | -25 | 0 | -1 | 0.59 | nt
O=C(Nc1ccc([N+](=O)[O-])cc1)Nc1ccc(OC(F)F)c(Cl)c1 | -2 | 3 | -54 | nt | nt | -1.1 | nt
COc1cc(C(=O)N2CCC(C(=O)Nc3cccc(C(C)=O)c3)CC2)cc(OC)c1OC | -5 | 4 | -35 | nt | nt | 2.8 | 0.059
c1ccc(Nc2nc(-c3ccccn3)cs2)cc1 | -9 | 15 | 29 | 4 | -6 | -1.6 | nt
Cc1cc(C)nc(Nc2ncc(O)n2-c2ccc(C)c(C)c2)n1 | 9 | 5 | -17 | -13 | 13 | 5.9* | 0.077*
COc1ccc(CCN2C(=O)c3cccc4c(C(=O)N5CCCCC5)ccc(c34)C2=O)cc1OC | -5 | 7 | -10 | nt | nt | 0.3 | 0.051
CCc1ccc(S(=O)(=O)NCCc2csc(-c3ccccc3)n2)s1 | 35 | 14 | -18 | 4 | -1 | 4.3* | 0.068
Cc1ccc(C(=O)NC(NC(=O)c2ccc(C)cc2)c2cccc([N+](=O)[O-])c2)cc1 | -3 | 4 | -19 | nt | nt | 1.6 | nt
CC(C)c1ccc(C2CC(=O)c3cnc(N4CCc5ccccc5C4)nc3C2)cc1 (stereo not drawn) | -9 | 18 | -32 | 5 | -1 | -0.39 | nt
COc1ccc(CCNC(=O)c2cc(-c3ccc(C)c(C)c3O)n[nH]2)cc1OC | -6 | 12 | -30 | -3 | 0 | 2.3 | 0.053
O=C(N=NC(=O)c1ccco1)c1ccc2c(O)n(N3C(=O)c4ccccc4C3=O)c(O)c2c1 | 1 | 10 | -34 | nt | nt | 3.5* | 0.075*
COc1ccc(S(=O)(=O)N2CCCC(C(=O)Nc3cccc(C(C)=O)c3)C2)cc1 (stereo not drawn) | -2 | 14 | -34 | 21 | -22 | 1.8 | 0.05
CCCn1c(O)c(N=NC(=O)c2ccco2)c2ccccc21 | -2 | 4 | -2 | nt | nt | 1.9 | nt
COC(=O)CSc1nnnn1-c1ccccc1 | -11 | 8 | -49 | -19 | 19 | -0.2 | nt
C/C(CCc1ccc2c(c1)OCO2)=N\N=C1\NC(=O)CC(C(=O)Nc2ccc(Cl)cc2)S1 (stereo not drawn) | -7 | 3 | -13 | 50 | -49 | -0.59 | nt
COC(=O)c1sccc1NC(=O)COc1ccc(Cl)cc1Cl | -4 | 2 | -30 | nt | nt | -0.62 | nt
CCn1c(O)c(N=NC2=NC(=O)CS2)c2ccccc21 | -5 | 12 | -26 | 2 | -4 | 16* | 0.079
COc1ccc2c(c1)sc(N)[n+]2Cc1cc(C)cc2cccnc12 | 6 | 5 | -11 | nt | nt | 9.7* | 0.065
COC(=O)c1ccc2c(c1)C(=O)/C(=C/c1ccc(O)cc1)O2 | -6 | 6 | -9 | nt | nt | 3.5* | 0.06
Cc1ccc(-n2nnc3c(=O)n(CC(=O)N4CCCC4)cnc32)cc1 | -13 | 10 | -41 | -8 | 8 | 0.09 | nt
CSc1nc(N)nc(SCC(=O)c2ccc(C)cc2)c1C#N | -5 | 21 | -24 | 13 | -13 | 1.3 | 0.076*
SMILES | Yeast lifespan up | Measles CPE | Yeast growth inh | sEH inh | sEH act | SDO1 yeast rescue | SDO1 rescue DR
O=C(CC1S/C(=N/N=C/c2c[nH]c3ccccc23)NC1=O)Nc1ccccc1 (stereo not drawn) | 9 | 22 | -29 | nt | nt | 3.9* | 0.085*
CCCCCCCCNC(=O)c1cnccn1 | 8 | 2 | -6 | nt | nt | 9.4* | 0.053
N#Cc1cc2c(nc1SCC(=O)Nc1sc3c(c1C#N)CCC3)CCC2 | -7 | 4 | -30 | nt | nt | 1.1 | 0.024
CCc1ccc(N2C(=O)CC(NNc3nc4ccccc4s3)C2=O)cc1 (stereo not drawn) | -5 | 12 | -9 | nt | nt | -0.23 | nt
Cc1nnc(NC(=O)CSc2ncnc3scc(-c4ccccc4)c23)s1 | -10 | 6 | -10 | -7 | 10 | 2.3 | 0.087*
CCC1SC2=NC(C)=C(C(=O)OCC(C)C)C(/C=C/c3ccccc3OC)N2C1=O (stereo not drawn) | 4 | 7 | -22 | 4 | -4 | 0.17 | nt
CC(Oc1ccc(Cl)cc1Cl)c1nc(-c2ccc(NC(=O)c3ccco3)cc2)no1 (stereo not drawn) | -12 | 4 | -60 | -29 | 28 | -1.3 | nt
CC(C)c1nnc(N2C(=O)c3oc4ccccc4c(=O)c3C2c2ccco2)s1 (stereo not drawn) | nt | 4 | -16 | 5 | -6 | 0.72 | 0.077*
Cc1ccc(-n2nc(C)c3cc(C(=O)O)sc32)cc1 | -14 | 13 | 18 | 9 | -8 | 0.59 | nt
CC(=O)n1cc(-c2ccncc2)c2ccccc21 | -16 | 6 | 12 | nt | nt | -0.34 | nt
c1coc(-c2nc3c([nH]2)CCc2nonc2-3)c1 | -3 | 4 | -55 | -2 | 2 | 1.4 | nt
Cc1cc(S(=O)(=O)NCC(C)C)ccc1OCC(=O)NCC1CCCO1 (stereo not drawn) | 4 | 23 | -20 | nt | nt | 7.8* | 0.069
O=C(COC(=O)C1CCN(/C=C/C(=O)C(F)(F)F)CC1)Nc1cccc(F)c1 | 9 | 5 | -20 | nt | nt | 2.9 | nt
Cc1cc(/C=N/n2cnnc2)c(C)n1-c1ccc(OCc2ccccc2F)cc1 | -10 | 0 | 6 | 12 | -13 | -1.6 | nt
O=C(OCc1nc2ccc(Cl)cc2n1CCO)c1ccc(O)cc1 | 0 | 5 | -19 | nt | nt | 1.8 | nt
CSCCC(NS(=O)(=O)c1ccc(Cl)cc1)C(=O)OCC(=O)c1c(C)[nH]c2ccccc12 (stereo not drawn) | 1 | 12 | -23 | nt | nt | 6.2* | 0.053
O=C(C1CCCO1)N1CCN(C(=S)Nc2ccccc2Cl)CC1 (stereo not drawn) | -5 | 12 | 6 | nt | nt | 0.96 | nt
C=CCSc1nnc(NC(=O)c2nc(SCC)ncc2Cl)s1 | 9 | 11 | -6 | -2 | 2 | -1.6 | nt
